We go through four compounds from ChEMBL document CHEMBL3632592, “Identification of Highly Promising Antioxidants/Neuroprotectants Based on Nucleoside 5'-Phosphorothioate Scaffold. Synthesis, Activity, and Mechanisms of Action” (J Med Chem, 2015).

Series [1] can be described thus: Neuroprotective activity against Fe2+-induced oxidative damage in rat primary cortical neurons assessed as cell viability after 24 hrs by MTT assay. Type of series: functional, cell-based. To be noted: Cerebral cortex neuron. The method, boiled down: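 Rat (1-day-old) cortical neurons were grown serum-free in DMEM/F12 with B-27 on poly-ornithine, treated with Ara-C and cultured 5 d. Cells were pretreated with nucleotide (0.01–25 µM), then exposed to FeSO4 3 µM final for 24 h. MTT 1 mg/mL was added for 2 h at 37 °C, formazan dissolved in DMSO, A550 read. Viability given as % of vehicle control; three independent experiments in triplicate.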

Series [2] can be described thus: Antioxidant activity assessed as inhibition of Fe2+-induced DMPO-OH adduct formation from H2O2 preincubated for 30 secs followed by DMPO/H2O2 addition measured after 150 secs by ESR analysis. The series is classed as physicochemical. The procedure, abridged:
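Fenton/ESR spin trapping: 1 mM ammonium iron(II) sulfate was added to 5–500 µM compound, then Tris buffer pH 7.4 (final pH 7.2–7.4). After 30 s, 100 mM DMPO and 100 mM H2O2 were added (stock concentrations). The ESR spectrum was recorded 150 s after H2O2, at room temperature. DMPO-OH adduct expressed as % of control containing FeSO4, H2O2 and DMPO only.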

The target in the next series is P2Y purinoceptor 1 (Homo sapiens, UniProt P47900). Kind of series: Agonist activity at GFP-tagged human P2Y1R transfected in human 1321N1 cells assessed as increase in intracellular Ca2+ level by fura 2/AM probe-based fluorescence assay. Type of series: functional, cell-based.
Chain of P2Y purinoceptor 1 (P47900 whole entry): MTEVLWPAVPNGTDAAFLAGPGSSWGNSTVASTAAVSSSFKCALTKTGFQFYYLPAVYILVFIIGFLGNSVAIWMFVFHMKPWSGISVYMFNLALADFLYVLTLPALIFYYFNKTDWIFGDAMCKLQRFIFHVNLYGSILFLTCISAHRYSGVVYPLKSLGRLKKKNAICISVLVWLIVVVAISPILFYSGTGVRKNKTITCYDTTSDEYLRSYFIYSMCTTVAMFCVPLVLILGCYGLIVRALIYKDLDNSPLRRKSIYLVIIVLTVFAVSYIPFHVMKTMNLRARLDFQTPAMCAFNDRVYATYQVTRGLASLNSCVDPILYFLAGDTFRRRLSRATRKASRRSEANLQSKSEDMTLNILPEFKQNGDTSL
The nature of series [3]: Metal chelating activity assessed as inhibition of Fe2+-ferrozine complex formation at 80 uM after 10 mins relative to control. The series is classed as physicochemical. The procedure, abridged:
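FeSO4 (final 10 µM) was mixed with ferrozine (final 20 µM) and nucleotide (final 25–200 µM) in water and agitated 10 min at room temperature. Fe(II)-ferrozine complex absorbance at 562 nm, measured with versus without compound. Mean of three experiments.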

A further series deals with T1, P2Y purinoceptor 11 (Homo sapiens, UniProt Q96G91).
T1 sequence (Q96G91 whole entry): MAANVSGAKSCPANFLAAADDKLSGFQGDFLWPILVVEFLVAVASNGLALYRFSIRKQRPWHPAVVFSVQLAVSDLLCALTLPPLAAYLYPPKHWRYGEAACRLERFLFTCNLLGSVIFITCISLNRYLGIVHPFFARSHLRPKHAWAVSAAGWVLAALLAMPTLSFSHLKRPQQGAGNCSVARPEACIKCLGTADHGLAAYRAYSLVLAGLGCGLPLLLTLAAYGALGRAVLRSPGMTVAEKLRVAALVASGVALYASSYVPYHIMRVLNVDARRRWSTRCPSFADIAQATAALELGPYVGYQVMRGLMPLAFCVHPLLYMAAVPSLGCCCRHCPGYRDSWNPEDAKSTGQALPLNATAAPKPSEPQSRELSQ
Kind of series: Agonist activity at GFP-tagged human P2Y11R transfected in human 1321N1 cells assessed as increase in intracellular Ca2+ level by fura 2/AM probe-based fluorescence assay. Type of series: functional, cell-based.

Series [4] in a line: Half life in human serum at 37 degC by HPLC analysis. The series is classed as ADME, cell-free. The method, boiled down: (§1)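 Nucleotides were incubated in human blood serum or RPMI-1640 at 37 °C for 0.5–24 h. Hydrolysis was followed by the change in HPLC peak integration of each analogue over time, and half-life was derived from this.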
The nature of series [5]: Half life of the compound in RPMI-1640 medium at 37 degC by HPLC analysis. Type of series: ADME. The method, boiled down:
as §1

Series [6] addresses T2, eNPP1 (ectonucleotide pyrophosphatase/phosphodiesterase family member 1) (Homo sapiens, UniProt P22413).
T2 sequence (P22413 whole entry): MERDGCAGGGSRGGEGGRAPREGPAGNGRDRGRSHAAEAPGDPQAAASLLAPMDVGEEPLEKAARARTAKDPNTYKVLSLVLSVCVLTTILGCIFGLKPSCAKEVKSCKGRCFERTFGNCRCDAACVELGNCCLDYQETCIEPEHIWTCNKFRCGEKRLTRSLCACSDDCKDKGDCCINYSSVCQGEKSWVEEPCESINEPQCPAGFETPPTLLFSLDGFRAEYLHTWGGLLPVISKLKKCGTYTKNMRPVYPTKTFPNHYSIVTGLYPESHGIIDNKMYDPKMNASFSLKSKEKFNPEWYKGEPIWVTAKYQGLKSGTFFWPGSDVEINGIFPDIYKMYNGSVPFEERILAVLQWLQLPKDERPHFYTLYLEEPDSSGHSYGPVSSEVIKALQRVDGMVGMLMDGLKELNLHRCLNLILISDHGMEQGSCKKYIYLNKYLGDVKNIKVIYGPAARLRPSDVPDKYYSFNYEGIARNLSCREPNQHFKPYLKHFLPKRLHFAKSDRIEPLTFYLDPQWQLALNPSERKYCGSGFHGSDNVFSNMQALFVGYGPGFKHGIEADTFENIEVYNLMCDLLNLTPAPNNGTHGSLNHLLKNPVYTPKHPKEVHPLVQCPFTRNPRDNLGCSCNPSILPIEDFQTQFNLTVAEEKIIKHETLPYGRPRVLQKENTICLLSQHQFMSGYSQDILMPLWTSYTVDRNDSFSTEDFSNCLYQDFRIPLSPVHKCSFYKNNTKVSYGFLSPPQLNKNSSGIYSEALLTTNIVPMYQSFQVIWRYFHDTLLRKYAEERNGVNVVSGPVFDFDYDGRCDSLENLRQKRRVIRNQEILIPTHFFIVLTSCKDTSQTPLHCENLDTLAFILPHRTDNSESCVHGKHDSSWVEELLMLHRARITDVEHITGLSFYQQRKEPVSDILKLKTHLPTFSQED
Kind of series: (§2) Drug metabolism assessed as human eNPP1-mediated compound hydrolysis at 4 mM after 2 hrs by reverse-phase HPLC analysis relative to ATP. The series is classed as ADME. To be noted: human eNPP1 enzyme, read-out: Drug metabolism. The procedure, abridged:
(§3)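 Human eNPP1 extract (19 µg) was preincubated 3 min at 37 °C in 1 mM CaCl2, 200 mM NaCl, 10 mM KCl, 100 mM Tris pH 8.5, then reaction started with compound (4 mM stock). Stopped after 2 h with ice-cold 1 M perchloric acid, neutralised with KOH, and analysed by RP-HPLC (90% 100 mM TEAA pH 7/10% CH3CN). Degradation from the monophosphate peak after subtracting the acid-only control.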

Series [7] can be described thus: Antioxidant activity in human NTERA2 cells assessed as inhibition of Fe2+-induced reactive oxygen species formation at 0.2 uM after 1 hr by DCFH-DA dye-based fluorometric analysis relative to control. To be noted: NTERA2, 1 h. Type of series: functional.
A short description of series [8]: Antioxidant activity assessed as ABTS radical scavenging activity after 7 mins. The series is classed as physicochemical. The method, boiled down:
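ABTS radical cation made from 7 mM ABTS with 2.45 mM persulfate (final), kept in the dark at room temperature 12–16 h. It was then diluted in water pH 7.4 to A734 0.80 and mixed with compound or Trolox standard (final 0–60 µM). A734 was read at 7 min. Percent inhibition plotted against concentration; at least three runs, in triplicate.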

Series [9] in a line: Metal chelating activity assessed as inhibition of Fe2+-ferrozine complex formation after 10 mins. Type of series: physicochemical. The procedure, abridged: (§4)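 Competitive ferrozine assay. FeSO4 (final 10 µM) and ferrozine (final 20 µM) are mixed with nucleotide in DDW at final 25–200 µM and agitated 10 min at room temperature. Absorbance of the Fe(II)-ferrozine complex is read at 562 nm with and without compound, and inhibition of complex formation is calculated. Three experiments, mean ± S.D.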

Series [10] in a line: Metal chelating activity assessed as inhibition of Fe2+-ferrozine complex formation at 200 uM after 10 mins relative to control. The series is classed as physicochemical. The procedure, abridged: as §4
Series [11] concerns Serum. The experiment in a line: Drug metabolism in human serum assessed as formation of adenosine at 37 degC measured over 24 hrs by HPLC analysis. Type of series: ADME, cell-free. The procedure, abridged: (§5)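 Incubation in human blood serum and in RPMI-1640 at 37 °C for 0.5–24 h. The HPLC peak integration of each nucleotide is followed over time, and half-life comes from the decay. The products AMP and adenosine are seen as HPLC peaks.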

Series [12] deals with T3, Ectonucleotide pyrophosphatase/phosphodiesterase family member 1 (Homo sapiens, UniProt P22413).
T3 sequence (P22413 whole entry): T2 sequence (P22413 whole entry)
The description is as §2. The series is classed as ADME. To be noted: 2 h, 4000 µM. The method, boiled down:
as §3

The nature of series [13]: Drug level in RPMI-1640 medium treated with ADP at 37 degC measured over 24 hrs by HPLC analysis. The series is classed as physicochemical. The procedure, abridged: as §5
Series [14] has as its system Serum. Kind of series: Drug level in human serum treated with ADP at 37 degC measured over 24 hrs by HPLC analysis. The series is classed as ADME, cell-free. The method, boiled down:
as §5

As to `CSc1nc(N)c2ncn([C@@H]3O[C@H](COP(=O)(S)OP(=O)(O)O)[C@@H](O)[C@H]3O)c2n1` (stereo in doubt; 7A), the values for the EC50 (in series [1]; on P2Y purinoceptor 1; at P2Y purinoceptor 11) were 0.04 µM, 0.0026 µM and 3.2 µM, respectively. Besides, the 50% inhibitory concentration (IC50) was determined as 37 µM in series [2], 0.08 µM in the series on PC-12 and 12.5 µM in [8]. The “inhibition (INH)” value in [3] was determined as 50%. Also, the half-life in series [4] and in [5] was 15 h throughout. For the same compound, the metabolised at 2 h, 4000 µM in [6] was found to be 36.6%. The inhibition at 0.2 µM in series [7] was 50%.
Consider `Nc1ncnc2c1ncn2[C@@H]1O[C@H](COP(=O)(O)OP(=O)(O)O)[C@@H](O)[C@H]1O` [ADENOSINE DIPHOSPHATE], for which the IC50 in series [9] was more than 200 µM; in series [2] it was 170 µM; in series [8], 30 µM. For the same compound, the EC50 in series [1] came out at 19 µM. Moreover, the “inhibition (INH)” value in [10] is recorded as 40%. In addition, the half-life in series [4] and in series [5] was 1.5 h each time. Besides, the Drug metabolism entry in the series on Serum [11] was “metabolite_detected”.
For the compound `CSc1nc(N)c2ncn([C@@H]3O[C@H](COP(=O)(S)OP(=O)(O)O)[C@@H](O)[C@H]3O)c2n1` (stereo in doubt; 7B), the half-maximal inhibitory concentration (IC50) worked out at 38 µM in [2], 0.6 µM in the series on PC-12 and 12 µM in [8]. Moreover, the EC50 on P2Y purinoceptor 1 is 0.017 µM; on P2Y purinoceptor 11, 1 µM. Also, the Drug metabolism in series [12] came to 23.7%.
In the case of `Nc1ncnc2c1ncn2[C@@H]1O[C@H](CO)[C@@H](O)[C@H]1O` [ADENOSINE], the Drug metabolism result (in series [13]; in the series on Serum [14]) was “metabolite_detected” in each case.
